Consider 21 molecules from ChEMBL document CHEMBL1124932, “Synthesis and antiviral activity of 9-alkoxypurines. 1. 9-(3-Hydroxypropoxy)- and 9-[3-hydroxymethyl)propoxy]purines” (J Med Chem, 1990).

pIC50: −log10 of the molar value.

Data set [1] deals with Mus musculus. In words: Concentration of BRL 44385 in blood was determined in female BALB/c mice at 60 min a after of dosing of […]. The data set is classed as ADME, organism-based. The following applies: in vivo, 1 h. A digest of the protocol: (§1)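 Female Balb/c mice (20 g), fasted 18 h, given a single 0.2 mmol/kg oral gavage dose in 0.1 mL 1% (carboxymethyl)cellulose. Blood drawn by cardiac puncture with heparinised syringes at 15, 60 and 180 min. Equal volumes from three mice pooled per time point. Samples deproteinised with 16% trichloroacetic acid, neutralised with NaHCO3, mixed with 0.4 M NH4OAc (pH 6.0), and analysed by HPLC.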

Data set [2] deals with Mus musculus. In words: Concentration of BRL 44385 in blood was determined in female BALB/c mice at 15 min a after of dosing of […]. The data set is classed as ADME, organism-based. The following applies: in vivo, 0.25 h. A digest of the protocol:
as §1

For data set [3], the system named is MRC5. As to the kind of experiment: Antiviral activity in plaque reduction assay was determined against varicella zoster virus (VZV) in MRC-5 cells. The data set is classed as functional, cell-based. The following applies: Homo sapiens. For orientation: Plaques are areas of infected cells; plaque reduction assays count them against a control.
For the next data set, the system named is Vero. As to the kind of experiment: Antiviral activity in plaque reduction assay was determined against herpes simplex virus type 1 (HSV-1) in Vero cells. The data set is classed as functional, cell-based. As to conditions: Chlorocebus sabaeus. The method, boiled down: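 Vero monolayers infected with about 50 PFU HSV-1. Compound at various concentrations, present throughout incubation. Stocks 10 mg/mL in Me2SO, diluted in culture medium. Plaques counted when clearly visible, usually 3 days.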

Data set [4] deals with MRC5. In words: Antiviral activity in plaque reduction assay was determined against herpes simplex virus type 2 (HSV-2) in MRC-5 cells. The data set is classed as functional, cell-based. The following applies: Homo sapiens. A digest of the protocol:
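HSV-2 at about 50 PFU infected onto MRC-5 monolayers. Compound at various concentrations, present throughout incubation. Stocks 10 mg/mL in Me2SO, diluted in culture medium. Plaques counted when clearly visible, usually 1 day.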

Data set [5] concerns Mus musculus. In words: Concentration of BRL 44385 in blood was determined in female BALB/c mice at 60 min after dosing of […]. The following applies: in vivo, 1 h. The data set is classed as ADME, organism-based. A digest of the protocol:
as §1

As to `Nc1ncc2ncn(OCCCOC(=O)c3ccccc3)c2n1`, the figures for the concentration with Mus musculus [1] and in the data set on Mus musculus [2] were 4 µM and 46 µM, respectively.
The term pIC50 denotes the negative decadic logarithm of the IC50, by convention in mol/L. A higher pIC50 goes with a small IC50. As for `Nc1nc(O)c2ncn(OCC3COP(=O)(O)OC3)c2n1` (stereo not drawn), the negative-log IC50 (pIC50) with MRC5 [3] was 3.73; in the data set with Vero it was 3.74; in the data set on MRC5 [4], 3.74.
For the molecule `Nc1nc(O)c2ncn(OCCCOC(=O)c3ccccc3)c2n1`, the concentration with Mus musculus [1] and in the data set with Mus musculus [2] was below 2 µM in each case. The pIC50 was below 3.52 in the data set on MRC5 [3], 5.07 in the data set with Vero and 5.19 in the data set with MRC5 [4].
Turning to `CC(=O)OCC(COC(C)=O)COn1cnc2cnc(N)nc21`, the concentration with Mus musculus [1] turned out to be 10 µM; with Mus musculus [2], 53 µM.
For the molecule `CCOc1nc(N)nc2c1ncn2OCC(CO)CO`, the concentration in the data set with Mus musculus [1] amounted to 15 µM; in the data set on Mus musculus [2], 37 µM.
Regarding `CC(=O)OCCCOn1cnc2c(O)nc(N)nc21`, the concentration worked out at 5 µM with Mus musculus [1] and 3 µM in the data set on Mus musculus [2]. Also, the negative logarithm of the IC50 (pIC50) with MRC5 [3] was 4.35; with Vero, 4.80; with MRC5 [4], 5.39.
Turning to `Nc1ncc2ncn(OCC(COC(=O)c3ccccc3)COC(=O)c3ccccc3)c2n1`, the concentration in the data set with Mus musculus [5] is 9 µM; with Mus musculus [2], 14 µM.
Take `Nc1nc(O)c2ncn(OCCCO)c2n1`: the concentration in the data set on Mus musculus [1] turned out to be 5 µM; with Mus musculus [2] it was 8 µM. Also, the pIC50 in the data set on MRC5 [3] was 5.36; in the data set with Vero it was 5.68; in the data set on MRC5 [4], 6.15.
The corresponding values for `Nc1nc(O)c2ncn(OCC(CO)CO)c2n1` are 2 µM, 2 µM, 4.96, 5.23 and 5.23.
With `CCOc1nc(N)nc2c1ncn2OCCCO`, the concentration was below 2 µM in the data set with Mus musculus [1] and 6 µM with Mus musculus [2].
For the molecule `COc1nc(N)nc2c1ncn2OCC(CO)CO`, the results for the concentration in the data set on Mus musculus [1] and in the data set on Mus musculus [2] were 8 µM and 7 µM, respectively.
The corresponding values for `CCCCCC(=O)OCCCOn1cnc2cnc(N)nc21` are 4 µM and 66 µM.
In the case of `Nc1nc(N)c2ncn(OCC(CO)CO)c2n1`, the concentration in the data set with Mus musculus [1] and with Mus musculus [2] was below 2 µM throughout.
As to `Nc1nc(Cl)c2ncn(OCC(CO)CO)c2n1`, the results for the concentration in the data set on Mus musculus [1] and in the data set on Mus musculus [2] were 5 µM and 11 µM, respectively.
As to `Nc1ncc2ncn(OCCCO)c2n1`, the concentration in the data set on Mus musculus [1] is 3 µM; with Mus musculus [2] it was 43 µM.
Take `CCC(=O)OCC(COC(=O)CC)COn1cnc2cnc(N)nc21`: the concentration worked out at 12 µM in the data set on Mus musculus [1] and 49 µM in the data set with Mus musculus [2].
With `CCCCCC(=O)OCCCOn1cnc2c(O)nc(N)nc21`, the concentration amounted to 3 µM in the data set on Mus musculus [1] and 8 µM in the data set on Mus musculus [2]. The pIC50 with MRC5 [3] was 5.13; with Vero it was 5.68; in the data set with MRC5 [4], 6.66.
Turning to `CC(=O)OCCCOn1cnc2cnc(N)nc21`, the concentration in the data set with Mus musculus [1] was found to be 3 µM; with Mus musculus [2], 45 µM.
In the case of `Nc1ncc2ncn(OCC(CO)CO)c2n1`, the concentration with Mus musculus [1] came to 16 µM; in the data set on Mus musculus [2] it was 31 µM.
Regarding `CC(C)Oc1nc(N)nc2c1ncn2OCC(CO)CO`, the concentration was 26 µM in the data set with Mus musculus [1] and 29 µM in the data set with Mus musculus [2].
For `Nc1nc2c(ncn2COCCO)c(=O)[nH]1` [ACYCLOVIR], the negative-log IC50 (pIC50) with Vero is 5.17; with MRC5 [4] it was 5.60.
